Hits are enriched below; roughly 1.4% of the tested compounds scored in any of these assays.
hK5 inh = inhibitors of human kallikrein 5. Q9Y337. recombinant hK5, fluorogenic AMC substrate cleavage. inhibition, % at 5 µM. 210,000 compounds, 0.59% hits. AID 873;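 active = inhibition of 40% or more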;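 note: 0% = enzyme controls without compound and 100% = no-enzyme blanks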
m-calpain inh = inhibitors of pig calpain II; purified calpain II, fluorogenic peptide substrate, 30 min; inhibition, % at 16 µM; 220,000 compounds, 0.37% hits; AID 1236;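 active = inhibition above about 50%, limit read from the data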
Furin inhibitor = human furin inhibition; P09958; purified furin, fluorogenic substrate cleavage; inhibition, % at 20 µM or 30 µM; 220,000 compounds, 0.061% hits; AID 463115; in the data active = inhibition above about 25%
Target sequence (P09958 108-714 limits assumed): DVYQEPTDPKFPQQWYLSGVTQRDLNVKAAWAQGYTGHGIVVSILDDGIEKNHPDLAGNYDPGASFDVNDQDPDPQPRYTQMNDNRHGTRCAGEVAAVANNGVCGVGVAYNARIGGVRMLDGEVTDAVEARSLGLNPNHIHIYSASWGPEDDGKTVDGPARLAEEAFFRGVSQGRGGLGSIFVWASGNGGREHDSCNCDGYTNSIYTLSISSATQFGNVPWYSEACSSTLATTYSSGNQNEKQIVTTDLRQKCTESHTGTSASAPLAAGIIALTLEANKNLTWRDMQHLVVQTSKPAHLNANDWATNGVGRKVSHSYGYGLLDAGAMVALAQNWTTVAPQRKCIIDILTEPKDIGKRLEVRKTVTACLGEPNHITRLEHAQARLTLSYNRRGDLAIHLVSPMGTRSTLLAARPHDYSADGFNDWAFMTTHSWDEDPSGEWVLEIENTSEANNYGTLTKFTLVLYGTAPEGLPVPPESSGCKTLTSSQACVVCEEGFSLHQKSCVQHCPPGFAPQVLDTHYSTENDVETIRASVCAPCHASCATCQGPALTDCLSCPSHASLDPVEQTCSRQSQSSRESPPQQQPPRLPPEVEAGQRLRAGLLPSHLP
Thrombin inh = inhibitors of human thrombin | 220,000 compounds, 0.26% hits | alpha-thrombin, Boc-VPR-AMC fluorogenic substrate cleavage | inhibition, % at 5 µM | P00734;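 active = inhibition at or above 40%; inactive = inhibition below 40%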;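 note: 0% = enzyme with no compound and 100% = wells without enzyme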
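Test system: human alpha-thrombin; medium: pH 7.5 Tris-saline with Tween 20; times: reaction at room temperature; signal: AMC fluorescence at 355 nm excitation and 460 nm emission; also added: Boc-VPR-AMC substrate, 15 µM final; dosing: one concentration per compound, 5 µM, with 0.2% DMSO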
FXIIa inh 1536 = blocks human coagulation factor XIIa protease activity; purified FXIIa, Boc-QGR-AMC fluorogenic substrate, 2 h; 220,000 compounds, 0.3% hits; inhibition, % at 5 µM; P00748; AID 800; in the data active = inhibition above about 40%;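 note: 0% = enzyme with no compound and 100% = blank without enzyme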
FXIa inh = blocks human coagulation factor XIa protease activity. inhibition, % at 5 µM. AID 798. purified FXIa, Boc-Glu-Ala-Arg-AMC fluorogenic substrate. 220,000 compounds, 0.14% hits. P03951;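 active = inhibition of at least 40%; inactive = inhibition below 40%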;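 note: fluorescence of freed AMC excited at 355 nm; 0% = enzyme without compound and 100% = no enzyme blank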
The depositor's hits bear a star; i = inactive; . = not tested or not shown.

SMILES	hK5 inh	m-calpain inh	Furin inhibitor	Thrombin inh	FXIIa inh 1536	FXIa inh
CCCCOc1ccc(CSCCNC(=S)Nc2ccccc2)cc1	-5.0	3.4	-23.3	-7.2	6.9	-1.0
CCCCC1=CC2=C(c3ccco3)C(=O)C(C)(OC(=O)c3ccc(OC)cc3)C(=O)C2=CN1C1CCCCC1 (stereo not given)	1.5	-62.0	-19.1	-2.2	5.5	1.2
CC1=C(C(=O)OCC2CCCO2)C(c2ccncc2)C2=C(CCCC2=O)N1 (stereo not given)	3.8	-241.0	-10.4	1.7	15.6	4.7
O=C(O)c1cc(-c2ccc3c(c2)OCCO3)n[nH]1	-1.5	-19.2	-26.4	-10.6	-0.3	-4.2
CCc1cccc(CC)c1NC(=O)c1ccccc1	0.8	-12.0	-18.3	-1.6	10.9	-0.9
COc1ccc(N2C(=O)C3CCCN3C2c2ccc(C)o2)cc1 (stereo not given)	7.5	-4.5	-13.3	-6.4	1.9	-2.9
CCC(=O)Oc1ccc2c(C)c(Cl)c(=O)oc2c1	17.1	i	-112.5	47.0*	31.9	6.2
O=C(CS(=O)(=O)c1ccc2ccccc2c1)N1CCCCCC1	2.5	-16.9	-20.0	-2.8	14.3	6.4
CCOc1ccc(C(CC(=O)O)n2cnnn2)cc1 (stereo not given)	-5.2	-12.3	-27.1	-2.1	6.4	-2.3
Cc1nn(C)c(C)c1CN(C)C(=O)CCCC(=O)O	0.9	-11.0	25.1*	1.6	33.8	21.2
CC(C)(C)SCCNS(=O)(=O)c1ccccc1	43.2*	11.7	-18.1	21.5	49.8*	12.6
C=CCn1c(C)cc(C2=NNC(=Nc3ccc(C)cc3)SC2)c1C	-1.3	-21.9	-16.2	-10.4	4.1	-3.3
CC1=C(C(=O)OCC2CCCO2)C(c2ccc(C)o2)C2=C(CC(c3ccc(F)cc3)CC2=O)N1 (stereo not given)	-10.3	13.9	-15.1	2.9	51.4*	36.0
COc1ccc(Cn2nc(-c3ccccc3)c(N3CCCCC3)cc2=O)cc1	-1.5	72.4*	-1.6	-9.0	4.4	-3.4
CC(C)C[C@H](NC(=O)c1nc[nH]c1C(=O)NCc1ccccc1)C(=O)OC(C)(C)C	2.0	60.2*	-3.8	-3.9	8.7	-0.9
COc1ccc(S(=O)(=O)N2CC(O)C[C@H]2C(=O)OCC(=O)N2CCCCCC2)cc1 (stereo not given in full)	4.6	16.9	-2.9	-4.6	10.4	4.2
O=C(CSc1ccc2nnc(-c3ccccn3)n2n1)Nc1nccs1	-7.4	-2.1	-26.9	-11.9	5.1	-4.2
O=C(NC1CCSC1=O)c1ccccc1 (stereo not given)	-14.7	-11.8	-20.7	-5.1	6.3	-6.3
CCOc1ccc(N=C2NN=C(c3cc(C)n(CC4CCCO4)c3C)CS2)cc1 (stereo not given)	44.7*	-40.3	-0.9	9.8	35.7	30.2
COC(=O)c1ccc(COC(=O)CNS(=O)(=O)c2ccccc2)cc1	23.3	22.5	-11.7	54.7*	26.4	30.9
COc1cc(NC(=O)CSc2nc(C)c(C)c(C)n2)cc(OC)c1	11.2	8.3	-22.9	-9.8	7.7	3.7
O=C(OCn1ncc(Cl)c(Cl)c1=O)c1ccc(F)cc1	2.0	20.3	-17.9	-0.8	-12.1	-1.1
Cc1cccc(Cn2c(Sc3nc(C)cs3)nc3c2c(=O)[nH]c(=O)n3C)c1	0.4	-2.8	-13.8	2.5	13.5	6.1
CCOC(=O)C(CC)Sc1nc2c(c(=O)[nH]c(=O)n2C)n1C/C=C(/C)Cl (stereo not given)	2.2	-24.9	27.9*	7.2	9.7	1.7
C/C(N)=C(/C#N)C(=O)CSc1nc2cc(Cl)ccc2s1	-23.0	-164.0	-5.5	41.2*	2.9	-11.5
SMILES	hK5 inh	m-calpain inh	Furin inhibitor	Thrombin inh	FXIIa inh 1536	FXIa inh
NNC(=O)c1cc(-c2ccc(N)cc2)nc2ccc(Br)cc12	-9.0	12.2	10.5	0.7	3.6	-3.9
CC(C)CNS(=O)(=O)c1ccc(CCC(=O)Nc2cc(Cl)ccc2Oc2ccccc2)cc1	-3.5	71.2*	-8.1	-5.5	-2.2	-9.1
O=C(COC(=O)CCN1C(=O)c2cccc([N+](=O)[O-])c2C1=O)NCc1ccccc1	41.9*	16.7	-4.5	-7.9	26.5	38.4
CCC(C)c1ccc(O)c(NC(=O)c2cccnc2)c1 (stereo not given)	-21.6	-2.6	-18.6	0.7	19.0	-3.3
O=C(C1CC1)N1CCc2cc(Br)cc(S(=O)(=O)NC3CCCCC3)c21	-4.0	53.4*	-17.5	2.3	16.2	2.6
CC1CCCC(NC(=O)CSc2nnnn2C)C1C (stereo not given)	-5.3	-49.7	-7.2	-0.2	11.9	2.5
COc1cc(C=O)ccc1OS(=O)(=O)c1ccccc1[N+](=O)[O-]	0.0	22.0	-8.7	12.7	24.5	13.3
O=C1SCCC1NC(=O)C(c1ccccc1)c1ccccc1 (stereo not given)	93.7*	10.6	-3.8	13.8	40.0*	60.4*
CCC1=NN(C(=O)Cc2ccc([N+](=O)[O-])cc2)C(O)(C(F)(F)F)C1 (stereo not given)	24.6	9.1	-3.9	22.2	55.5*	27.5
Cc1ccc(Oc2ccccc2/C=C2\SC(=O)N(C)C2=O)cc1	51.0*	7.1	-11.6	20.9	23.4	15.5
Cc1ccc2cc3c(N)c4c(C)ccc(C)c4nc3nc2c1	6.1	22.6	-13.6	2.5	10.6	5.4
O=C(Nc1nnc(C2CC2)s1)c1cccnc1Oc1ccc(Cl)cc1	0.1	13.3	-21.2	-1.4	12.5	-4.6
Cc1ccc(C(=O)C(NC(=O)c2ccco2)N2CCOCC2)cc1 (stereo not given)	43.6*	-20.6	-18.3	14.5	-2.3	-1.7
CCCc1cc(-c2[nH]ncc2-c2ccc3c(c2)OCCCO3)c(O)cc1OC	-18.9	36.5	-20.9	-1.4	17.5	4.0
CNC(=O)COC(=O)c1ccc(Cl)c(S(N)(=O)=O)c1	48.9*	8.0	0.5	12.8	25.5	20.8
NNC(=O)CN1C(=O)Nc2ccc(Br)cc2C1c1ccccc1 (stereo not given)	41.9*	27.5	-14.5	54.7*	24.4	7.3
CC(C)(C)NC(=O)NC(=O)CN1CCN(c2cccc(Cl)c2)CC1	3.7	-1.2	-16.1	3.4	12.9	3.9
CCOC(=O)C1C(=O)CC(C)(O)C(C(=O)OCC)C1c1ccc([N+](=O)[O-])cc1 (stereo not given)	2.0	18.7	-13.8	3.6	6.8	3.1
CC(C)(C)c1ccc(C(=O)CSc2nc3ccccc3c(=O)[nH]2)cc1	40.2*	21.0	-8.9	13.6	10.0	13.7
CC(C)c1nnc(NC(=O)c2cnccn2)s1	37.3	5.7	-4.4	40.9*	25.1	15.1
CCOC(=O)C(CC)(CCC(=O)OC)c1csc(Nc2ccccc2O)n1 (stereo not given)	18.6	23.3	-7.3	65.9*	21.0	21.3
Cc1nn(C)cc1NC(=O)CC12CC3CC(CC(C3)C1)C2	52.4*	30.7	-16.0	0.8	6.2	4.1
Cc1nc2c(cnn2-c2ccc(Cl)cc2)c(=O)n1-c1ccc(N2CCC(C)CC2)cc1	53.8*	3.0	-12.5	17.1	17.0	13.8
COc1cc(C(=O)ON=C2C=C(C)C(=O)C(C)=C2)cc(OC)c1OC	-5.8	0.2	-25.1	-3.7	90.1*	-4.8
